What was measured:
Type in all cases: cell-based
[1] = test system: eIF4E phosphorylation (MNK1/2 activity) in MDA-MB-231 cells; assay: western blot of eIF4E phosphorylation; conditions: for inhibition of eIF4E phosphorylation: MDA-MB-231 cells, 24 h, western blot
In short: (§1)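 MDA-MB-231 cells were grown in DMEM with 10% heat-inactivated FBS and penicillin/streptomycin, seeded at 6000 cells/cm² 24 h before treatment. DMSO was kept below 0.5%, with DMSO as negative control. Immunoblotting used ECL detection, with β-actin (1:20 000) probed.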

[2] = test system: MNK1 phosphorylation at T209/214 in MDA-MB-231 cells; assay: western blot of MNK1 phosphorylation at T209/214 in MDA-MB-231 cells; conditions: MDA-MB-231, 24 h
In short: as §1

MDA-MB-231 cells = assay: crystal violet growth assay, MDA-MB-231; conditions: MDA-MB-231, 72 h, up to 200 nM
In short: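 Cells kept in DMEM (4.5 g/L glucose) with 10% heat-inactivated FBS and penicillin/streptomycin at 37 °C, 5% CO2. Seeded at 6000 cells/cm², treated 24 h later for 72 h; DMSO kept below 0.5%, DMSO as negative control. Fixed 30 min in 4% formaldehyde, PBS washes, stained 15 min with 0.5% crystal violet, dye dissolved in 15% AcOH, OD 595 nm. Three independent experiments, standard deviation.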

[3] = target: MNK1-eIF4G interaction in HEK-293 cells (Homo sapiens, UniProt Q9BUB5); assay: immunoprecipitation of endogenous eIF4G, MNK1-eIF4G interaction in HEK-293 cells; conditions: HEK-293, 20 μM EB1 or 100 nM eFT508, UV irradiation and 40 min recovery
In short: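 HEK-293 cells were treated 24 h with DMSO or inhibitor, then UV-irradiated (60 J/m²) and recovered 40 min at 37 °C. Anti-eIF4G was bound to protein A beads (4 h, 4 °C), then incubated overnight at 4 °C with about 2 mg precleared lysate. Beads were washed, boiled 5 min at 95 °C, and probed for MNK1 by immunoblot.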

Sequence of MNK1-eIF4G interaction in HEK-293 cells (Q9BUB5 1-424 isoform Q9BUB5-2): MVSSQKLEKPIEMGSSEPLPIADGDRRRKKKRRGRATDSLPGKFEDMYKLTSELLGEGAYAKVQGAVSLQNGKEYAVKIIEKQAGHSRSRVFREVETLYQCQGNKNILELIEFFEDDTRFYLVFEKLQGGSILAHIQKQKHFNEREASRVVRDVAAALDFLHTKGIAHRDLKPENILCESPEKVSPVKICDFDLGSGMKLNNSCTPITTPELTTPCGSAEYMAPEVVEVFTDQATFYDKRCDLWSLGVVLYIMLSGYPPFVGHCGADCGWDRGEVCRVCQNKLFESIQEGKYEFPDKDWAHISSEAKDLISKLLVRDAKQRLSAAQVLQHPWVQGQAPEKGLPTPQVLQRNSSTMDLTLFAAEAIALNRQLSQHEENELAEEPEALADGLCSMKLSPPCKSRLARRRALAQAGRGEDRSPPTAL

Row | Structure (SMILES) | inhibition of eIF4E phosphorylation after UV stimulation ([1]; MDA-MB-231, pretreatment with inhibitor, UV irradiation, 40 min recovery) | inhibition of eIF4E phosphorylation [1] | inhibition of eIF4E phosphorylation ([1]; listed as EB1) | effect on activating phosphorylation of MNK1 at T209/214 [2] | effect on cell growth (MDA-MB-231 cells) | effect on interaction between MNK1 and eIF4G [3]
1 | Nc1n[nH]c2nc(-c3ccccc3)cc(-c3ccccc3)c12 [6b, 4,6-Diphenyl-1H-pyrazolo[3,4-b]pyridin-3-amine] | strongly inhibited eIF4E phosphorylation | clear inhibition of eIF4E phosphorylation | more potent than CGP5738 but less active than the eFT508 | – | – | –
2 | Nc1ncnc2[nH]nc(Nc3ccc(F)cc3)c12 [CGP57380 (2), CGP57380] | – | – | – | strongly induced phosphorylation of MNKs at T209/214 | – | –
3 | Cc1cc(Nc2cc(N)ncn2)c(=O)n2c1C(=O)NC21CCCCC1 [eFT508 (3), eFT508] | – | complete inhibition of eIF4E phosphorylation can be already observed at low nanomolar concentrations | – | strongly induced phosphorylation of MNKs at T209/214 | not able to inhibit the growth | strongest interaction of eIF4G with MNK1
